Data published in ChEMBL document CHEMBL4177770, “Discovery of MK-6169, a Potent Pan-Genotype Hepatitis C Virus NS5A Inhibitor with Optimized Activity against Common Resistance-Associated Substitutions” (J Med Chem, 2018).
Numbering of substitutions follows the chain as printed.

How the values were obtained:
[1] = Resistance ratio of EC90 for NS5A in HCV genotype 1b infected in HuH7 replicon cells to EC90 for NS5A in HCV genotype 1a infected in HuH7 replicon cells; format: cell-based
[2] = test system: T1, Nonstructural protein 5A (Hepatitis C virus), Q5L478 [Y93H]; test: Inhibition of NS5A Y93H mutant in HCV genotype 1a infected in HuH7 replicon cells assessed as decrease in viral replication after 3 days by RT-PCR method; format: cell-based; conditions: Hepatitis C virus subtype 1a
T1 sequence (whole entry): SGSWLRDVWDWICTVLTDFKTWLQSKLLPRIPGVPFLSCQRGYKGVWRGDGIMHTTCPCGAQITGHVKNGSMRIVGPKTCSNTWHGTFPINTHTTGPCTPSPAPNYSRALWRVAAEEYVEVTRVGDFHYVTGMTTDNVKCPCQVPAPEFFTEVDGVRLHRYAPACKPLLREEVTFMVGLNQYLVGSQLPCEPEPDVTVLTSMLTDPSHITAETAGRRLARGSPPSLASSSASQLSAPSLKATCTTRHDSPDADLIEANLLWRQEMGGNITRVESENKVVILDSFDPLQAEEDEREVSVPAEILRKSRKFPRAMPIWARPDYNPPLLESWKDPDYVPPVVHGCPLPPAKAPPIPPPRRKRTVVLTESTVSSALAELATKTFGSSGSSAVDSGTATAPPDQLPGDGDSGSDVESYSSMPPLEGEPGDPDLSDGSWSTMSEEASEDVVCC

[3] = target: T2, Nonstructural protein 5A (Hepatitis C virus) (UniProt Q5L478); test: Inhibition of NS5A L31M mutant in HCV genotype 2b infected in HuH7 replicon cells assessed as decrease in viral replication after 3 days by RT-PCR method; format: cell-based; conditions: Hepatitis C virus subtype 2b
T2 sequence (whole entry): T1 sequence (whole entry) with H93Y

[4] = test system: Hepatitis C virus subtype 1a; test: Resistance ratio of EC90 for NS5A L31V mutant in HCV genotype 1a infected in HuH7 replicon cells to EC90 for NS5A in HCV genotype 1a infected in HuH7 replicon cells; format: cell-based
[5] = target: T2, Nonstructural protein 5A (Hepatitis C virus); test: Inhibition of NS5A in HCV genotype 1b infected in HuH7 replicon cells assessed as decrease in viral replication after 3 days by RT-PCR method; format: cell-based; conditions: Hepatitis C virus subtype 1b
[6] = target: T2, Nonstructural protein 5A (Hepatitis C virus); test: Inhibition of NS5A in HCV genotype 1a infected in HuH7 replicon cells assessed as decrease in viral replication after 3 days by RT-PCR method; format: cell-based; conditions: Hepatitis C virus subtype 1a
[7] = Resistance ratio of EC90 for NS5A L31M mutant in HCV genotype 2b infected in HuH7 replicon cells to EC90 for NS5A in HCV genotype 1a infected in HuH7 replicon cells; format: cell-based
[8] = target: T2, Nonstructural protein 5A (Hepatitis C virus); test: Inhibition of NS5A in HCV genotype 3a infected in HuH7 replicon cells assessed as decrease in viral replication after 3 days by RT-PCR method; format: cell-based; conditions: Hepatitis C virus subtype 3a
[9] = target: T2, Nonstructural protein 5A (Hepatitis C virus); test: Inhibition of NS5A L31V mutant in HCV genotype 1a infected in HuH7 replicon cells assessed as decrease in viral replication after 3 days by RT-PCR method; format: cell-based; conditions: Hepatitis C virus subtype 1a
[10] = Resistance ratio of EC90 for NS5A in HCV genotype 4a infected in HuH7 replicon cells to EC90 for NS5A in HCV genotype 1a infected in HuH7 replicon cells; format: cell-based
[11] = Resistance ratio of EC90 for NS5A in HCV genotype 3a infected in HuH7 replicon cells to EC90 for NS5A in HCV genotype 1a infected in HuH7 replicon cells; format: cell-based
[12] = target: T2, Nonstructural protein 5A (Hepatitis C virus); test: Inhibition of NS5A in HCV genotype 4a infected in HuH7 replicon cells assessed as decrease in viral replication after 3 days by RT-PCR method; format: cell-based; conditions: Hepatitis C virus subtype 4a
[13] = test system: Hepatitis C virus subtype 1a; test: Resistance ratio of EC90 for NS5A Y93H mutant in HCV genotype 1a infected in HuH7 replicon cells to EC90 for NS5A in HCV genotype 1a infected in HuH7 replicon cells; format: cell-based
[14] = Clearance in Wistar Han rat at 2 mg/kg, iv by LC/MS method; format: ADME, organism-based; conditions: in vivo
In short: (§1)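 Male Wistar Han rats, two per group, dosed IV at 2 mg/kg in 60% PEG200. Plasma was obtained by centrifuging the blood, and compound concentrations were measured by LC/MS.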

[15] = Drug level in Wistar Han rat at 10 mg/kg, po measured at 24 hrs by LC/MS method; format: ADME, organism-based; conditions: in vivo, read-out: Drug uptake
In short: (§2)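 Male Wistar Han rats, two per dosing group, dosed orally at 10 mg/kg in 10% TWEEN. Plasma was separated from collected blood by centrifugation and analysed by LC/MS.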

[16] = Cmax in Wistar Han rat at 10 mg/kg, po by LC/MS method; format: ADME, organism-based; parameters: dose 10 mg/kg, route oral; conditions: in vivo; in short: as §2
[17] = AUC in Wistar Han rat at 10 mg/kg, po by LC/MS method; format: ADME, organism-based; conditions: in vivo; in short: as §2
[18] = Oral bioavailability in Wistar Han rat at 10 mg/kg by LC/MS method; format: ADME, organism-based; conditions: in vivo; in short: as §2
[19] = Half life in Wistar Han rat at 2 mg/kg, iv by LC/MS method; format: ADME, organism-based; conditions: in vivo; in short: as §1

| SMILES | Ratio [1] | EC90 [2] [pM] | EC90 [3] [pM] | Ratio [4] | EC90 [5] [pM] | EC90 [6] [pM] | Ratio [7] | EC90 [8] [pM] | EC90 [9] [pM] | Ratio [10] | Ratio [11] | EC90 [12] [pM] | Ratio [13] | clearance [14] [mL/min/kg] | concentration at 24 h [15] [nM] | Cmax [16] [nM] | AUC [17] [µM·h] | bioavailability [18] [%] | half-life [19] [h] |
| --- | --- | --- | --- | --- | --- | --- | --- | --- | --- | --- | --- | --- | --- | --- | --- | --- | --- | --- | --- |
| CCCc1ccc([C@@H]2Oc3cc(-c4cnc([C@@H]5CCCN5C(=O)[C@@H](NC(=O)OC)C(C)C)[nH]4)cc(F)c3-c3cc4cc(-c5cnc([C@@H]6CCCN6C(=O)[C@@H](NC(=O)OC)C6CCOCC6)[nH]5)ccc4n32)s1 | < 10 | 9 | 12 | < 10 | 6 | 2 | < 10 | 5 | 3 | < 10 | < 10 | 2 | < 10 |  |  |  |  |  |  |
| COC(=O)N[C@H](C(=O)N1CCC[C@H]1c1ncc(-c2cc(F)c3c(c2)O[C@@H](c2ccc(C(F)F)s2)n2c-3cc3cc(-c4cnc([C@@H]5CCCN5C(=O)[C@@H](NC(=O)OC)C5CCOCC5)[nH]4)ccc32)[nH]1)C(C)C | < 10 | 15 | 16 | < 10 | 6 | 4 | < 10 | 10 | 5 | < 10 | < 10 | 4 | < 10 |  |  |  |  |  |  |
| COC(=O)N[C@H](C(=O)N1CCC[C@H]1c1ncc(-c2cc(F)c3c(c2)O[C@@H](c2cc4c(s2)CCC4)n2c-3cc3cc(-c4cnc([C@@H]5CCCN5C(=O)[C@@H](NC(=O)OC)[C@@H]5CCOC(C)(C)C5)[nH]4)ccc32)[nH]1)C(C)C |  | 117 | 43 |  | 6 | 5 |  | 9 | 6 |  |  | 6 |  | 9 | 6 | 290 | 1.9 | 10.2 | 4.3 |
| COC(=O)N[C@H](C(=O)N1CCC[C@H]1c1ncc(-c2cc(F)c3c(c2)O[C@@H](c2ccc(C4CC4)s2)n2c-3cc3cc(-c4cnc([C@@H]5CCCN5C(=O)[C@@H](NC(=O)OC)C5CC(C)(C)OC(C)(C)C5)[nH]4)ccc32)[nH]1)C(C)C |  | 47 | 73 |  | 2 | 4 |  | 7 | 4 |  |  | 4 |  | 7 | 5 | 76 | 0.7 | 3.1 | 7.7 |
| COC(=O)N[C@H](C(=O)N1CCC[C@H]1c1ncc(-c2cc(F)c3c(c2)O[C@@H](c2cc4ccccc4s2)n2c-3cc3cc(-c4cnc([C@@H]5CCCN5C(=O)[C@@H](NC(=O)OC)C5CCOCC5)[nH]4)ccc32)[nH]1)C(C)C |  | 111 | 57 |  | 3 | 5 |  | 11 | 8 |  |  | 4 | 20 |  |  |  |  |  |  |
| COC(=O)N[C@H](C(=O)N1CCC[C@H]1c1ncc(-c2cc(F)c3c(c2)O[C@@H](c2ccc(C4CC4)s2)n2c-3cc3cc(-c4cnc([C@@H]5CCCN5C(=O)[C@@H](NC(=O)OC)C5CCOC6(CC6)C5)[nH]4)ccc32)[nH]1)C(C)C (stereo partly drawn) |  | 49 | 36 |  | 4 | 6 |  | 8 | 7 |  |  | 4 |  | 5 | 4 | 57 | 0.58 | 1.9 | 5.7 |
| CCc1ccc([C@@H]2Oc3cc(-c4cnc([C@@H]5CCCN5C(=O)[C@@H](NC(=O)OC)C(C)C)[nH]4)cc(F)c3-c3cc4cc(-c5cnc([C@@H]6CCCN6C(=O)[C@@H](NC(=O)OC)[C@@H]6CCOC(C)(C)C6)[nH]5)ccc4n32)s1 |  | 38 | 28 |  | 6 | 5 |  | 9 | 3 |  |  | 7 |  | 8 | 4 | 110 | 0.78 | 3.5 | 5.2 |
| COC(=O)N[C@H](C(=O)N1CCC[C@H]1c1ncc(-c2cc(F)c3c(c2)O[C@@H](c2cnc(C4CC4)s2)n2c-3cc3cc(-c4cnc([C@@H]5CCCN5C(=O)[C@@H](NC(=O)OC)[C@@H]5CCOC(C)(C)C5)[nH]4)ccc32)[nH]1)C(C)C |  | 29 | 15 |  | 6 | 6 |  | 15 | 6 |  |  | 7 |  | 9 | 4 | 60 | 0.51 | 2.8 | 4 |
| CCCc1ncc([C@@H]2Oc3cc(-c4cnc([C@@H]5CCCN5C(=O)[C@@H](NC(=O)OC)C(C)C)[nH]4)cc(F)c3-c3cc4cc(-c5cnc([C@@H]6CCCN6C(=O)[C@@H](NC(=O)OC)[C@@H]6CCOC(C)(C)C6)[nH]5)ccc4n32)s1 |  | 18 | 15 |  | 5 | 4 |  | 8 | 6 |  |  | 6 |  | 21 | 1 | 20 | 0.08 | 1 | 4.5 |
| COC(=O)N[C@H](C(=O)N1CCC[C@H]1c1ncc(-c2cc(F)c3c(c2)O[C@@H](c2ccc4c(c2)OCCC4)n2c-3cc3cc(-c4cnc([C@@H]5CCCN5C(=O)[C@@H](NC(=O)OC)[C@@H]5CCOC(C)(C)C5)[nH]4)ccc32)[nH]1)C(C)C |  | 48 | 17 |  | 5 | 3 |  | 7 | 4 |  |  | 5 |  | 25 | 1 | 10 | 0.08 | 1.2 | 3.8 |
| COC(=O)N[C@H](C(=O)N1CCC[C@H]1c1ncc(-c2cc(F)c3c(c2)O[C@@H](c2ccc(C4CC4)s2)n2c-3cc3cc(-c4cnc([C@@H]5CCCN5C(=O)[C@@H](NC(=O)OC)C5CC6CCC(C5)O6)[nH]4)ccc32)[nH]1)C(C)C (stereo partly drawn) |  | 28 | 19 |  | 4 | 5 |  | 12 | 6 |  |  | 8 |  | 13 | 3 | 24 | 0.33 | 2.5 | 3.9 |
